The results in this text go back to PubChem BioAssay.

SMILES strings stand for the structures. The source made the active and inactive calls.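 Rule for the calls: active = viability at or below 30% in both replicate assays; inconclusive = viability at or below 30% in just one of the two assays; inactive = the rest.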

This experiment in a line: HUVEC growth inhibition – cell-based, human, primary screen (AID 575).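 Note: 100% = median of untreated cell wells with 0.1% DMSO on each plate.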 As to conditions: HUVEC proliferation, CellTiter-Glo luminescence, 72 h; at 10 µM; stronger effect = lower value. Put shortly:
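material = primary HUVEC, no more than 12 passages | input = 1250 cells per well | controls = vehicle and MePR control wells | measured by = CTG luminescence | times = 72 h compound incubation | format = collagen-coated 384-well format | read-out = % viability vs DMSO wells | doses = single 10 µM dose, 0.1% DMSO, from 5x medium stock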
Broadly, the viability is a read-out of living cells in per cent, often relative to untreated cells. In the case of `O=C1OCCC1NC1=NCCC1` (stereo not given), the viability was 111% (inactive).
Consider `CN1C(=O)N(C)C(=O)C2(Cc3ccccc3N3CCOCC32)C1=O` (stereo not given), for which the viability was 94.8% (inactive).
With `O=c1[nH]c(=O)n(Cc2ccco2)c(O)c1C=NCCCn1ccnc1` the figure was 93.5% (inactive); with `CC1CCC(C(=O)NC(C(=O)N2CCC3(CC2)OCCO3)C(C)C)CC1` (stereo not given), 114% (inactive).
With `COc1ccccc1N1CCN(Cc2cccc(OC)c2O)CC1` the figure was 118% (inactive); with `O=C1CC(c2ccccc2)CC(O)=C1C=NCCN1CCN(C(=O)Cc2ccccc2)CC1` (stereo not given), 91.2% (inactive); with `OCCOCC#CCN1CCOCC1`, 101% (inactive).
Turning to `NC(=O)CSP(=O)(c1ccccc1)c1ccccc1`, the viability is 109% (inactive).
As for `CC1(C)C(c2ccccc2)=NC(c2cccnc2)N1O` (stereo not given), the viability was 106% (inactive).
Regarding `CCCCCCC(N)CC(=O)O` (stereo not given), the viability was 95.1% (inactive).
With `CCN(CC)CCN=Cc1c(O)n(CCC2=CCCCC2)c(=O)[nH]c1=O` the figure was 62.5% (inactive); with `CCN1c2nc3c(C)cccn3c(=O)c2CC2(C(=O)N(C)C(=O)N(C)C2=O)C1C` (stereo not given), 88.9% (inactive); with `C=CCn1c(O)c(C=NCCN(C)C)c(=O)[nH]c1=O`, 110% (inactive).
As for `Cc1ccccc1NC1=NCCCS1`, the viability is 99.3% (inactive).
Take `CN1CCC(N(C)c2ncnc3ccc(Br)cc23)CC1`: the viability was 78.5% (inactive).
With `O=c1[nH]c(=O)n(Cc2ccccc2)c(O)c1C=NCCCO` the figure was 94.1% (inactive); with `O=C1CC(N2CCC(n3c(=O)[nH]c4ccccc43)CC2)C(=O)N1c1ccc(F)cc1` (stereo not given), 80.7% (inactive); with `Cc1cc(NC(=O)COC(=O)c2c(C)nn(Cc3ccccc3)c2Cl)no1`, 79.2% (inactive).
Regarding `CN(C)c1cc(N)c2c(n1)CCC2` (tested in a mixture with another compound), the viability is 102% (inactive).
For the compound `c1ccc(C2CC3CC(c4ccco4)N2O3)cc1` (stereo not given), the viability was 82.8% (inactive).
Regarding `c1cncc(CNC2=NCCCCC2)c1`, the viability is 96.6% (inactive).
The value for `C=CCn1c(O)c(C(C)=NCc2cccnc2)c(=O)[nH]c1=O` was 88.1% (inactive); that for `NCCc1ccc(O)cc1` was 103% (inactive); that for `COc1ccc(C(=O)C(C)(C)NO)cc1` was 99.9% (inactive).
With `CCOC(=O)c1cccc([P+](=O)O)c1` the figure was 96.3% (inactive).
Take `O=C(CCCOc1ccc(Cl)cc1Cl)N1CCC2(CC1)OCCO2`: the viability was 93.3% (inactive).
With `CCCCOc1ccc(CN2CCN(CCO)CC2)cc1` the figure was 94.7% (inactive); with `CSc1ccc(CNC2CN3CCC2CC3)cc1` (stereo not given), 91.2% (inactive); with `CCCCn1c(O)c(C(C)=NCCc2ccccc2)c(=O)[nH]c1=O`, 95.6% (inactive).
The value for `O=C(c1sc2ccccc2c1Cl)N1CCC2(CC1)OCCO2` was 94.7% (inactive).
The value for `N#Cc1ccccc1Cn1cc(C(=O)c2ccco2)c2ccccc21` was 105% (inactive); that for `COc1ccc(CC2C(=O)NC(=O)NC2=O)c(OC)c1` was 114% (inactive).
Regarding `CCCCn1c(O)c(C(CC)=Nc2cccc(C(=O)O)c2)c(=O)[nH]c1=O`, the viability is 96.9% (inactive).
As to `COc1cc(C2NCc3ccccc3-n3cccc32)ccc1O` (stereo not given), the viability is 105% (inactive).
Consider `Cc1ccc(CS(=O)(=O)CCC(=O)N2CCC3(CC2)OCCO3)cc1`, for which the viability is 121% (inactive).
With `COc1cc(/C=N/n2cnnc2)ccc1OC(=O)N(C)C` the figure was 99.5% (inactive); with `CC#CP(=O)(OCC)C(O)(c1ccccc1)C(F)(F)F` (stereo not given), 96.7% (inactive).
As for `CCOC(=O)C(O)(c1ccc(N(CC)C(=O)OC)cc1)C(F)(F)F` (stereo not given), the viability is 110% (inactive).
With `CC(C)(C)C(O)C(Oc1ccc(Cl)cc1)n1cncn1` (stereo not given) the figure was 88.2% (inactive).
The value for `COC(=O)c1c(C)n(Cc2ccc3c(c2)OCO3)c2ccc(O)cc12` was 54.5% (inactive).
